Screening results from PubChem.
Rows were chosen to be rich in hits. Some 2.3% of all compounds tested hit in one or more screens of this group.
TRPC4 act: activators of mouse TRPC4 channel, primary screen, Fluo4 calcium, HEK293 TRPC4beta/mu-opioid cells | Short transient receptor potential channel 4 (Mus musculus), Q9QUQ5 | Fluo4 calcium fluorescence; active compounds read high | B-score at 10 µM | hit rate 0.49% among 310,000 | AID 2237, 2010;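 active = B-score above 5 SD of library B-scores, and initial fluorescence ratio not above library mean plus 5 SD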;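 note: positive B-score marks a calcium rise read as TRPC4 activation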
Target sequence (Q9QUQ5 whole entry, looked up): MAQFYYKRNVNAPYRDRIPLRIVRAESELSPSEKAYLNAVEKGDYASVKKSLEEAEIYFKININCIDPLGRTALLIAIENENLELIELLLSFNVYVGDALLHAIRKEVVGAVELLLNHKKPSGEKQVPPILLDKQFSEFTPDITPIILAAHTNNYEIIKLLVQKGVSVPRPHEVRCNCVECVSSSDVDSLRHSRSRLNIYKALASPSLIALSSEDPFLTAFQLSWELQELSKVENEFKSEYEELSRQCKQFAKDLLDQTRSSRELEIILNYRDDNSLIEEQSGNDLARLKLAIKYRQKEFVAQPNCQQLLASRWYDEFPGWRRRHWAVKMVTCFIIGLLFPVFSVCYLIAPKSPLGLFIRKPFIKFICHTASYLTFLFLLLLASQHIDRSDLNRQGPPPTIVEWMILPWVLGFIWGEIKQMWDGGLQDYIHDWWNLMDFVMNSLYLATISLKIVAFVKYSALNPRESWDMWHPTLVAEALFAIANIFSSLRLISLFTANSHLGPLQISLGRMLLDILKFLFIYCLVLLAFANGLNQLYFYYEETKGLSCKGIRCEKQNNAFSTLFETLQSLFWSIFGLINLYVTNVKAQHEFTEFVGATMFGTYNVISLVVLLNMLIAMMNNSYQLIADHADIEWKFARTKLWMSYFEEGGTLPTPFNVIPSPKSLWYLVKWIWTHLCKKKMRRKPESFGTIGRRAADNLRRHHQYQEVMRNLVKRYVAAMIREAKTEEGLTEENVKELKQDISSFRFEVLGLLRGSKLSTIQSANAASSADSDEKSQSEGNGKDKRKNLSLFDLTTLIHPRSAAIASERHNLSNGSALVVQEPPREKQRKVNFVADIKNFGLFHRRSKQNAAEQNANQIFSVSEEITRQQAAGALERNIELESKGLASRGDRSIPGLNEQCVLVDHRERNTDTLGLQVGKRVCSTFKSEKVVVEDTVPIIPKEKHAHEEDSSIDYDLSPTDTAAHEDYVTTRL
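System – HEK293 cells stably co-expressing mouse TRPC4beta and mu-opioid receptor · Signal – Fluo4 calcium-sensitive dye fluorescence, kinetic, 1 Hz baseline · Benchmarks – buffer (low) and maximal DAMGO (high) · Read-out – B score of integrated fluorescence ratio per well · Incubation – dye loading 45 min room temperature, 110 s kinetic read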
TRPC6 activator: mouse TRPC6 channel activators, primary screen, cell-based, HEK293, membrane potential dye; hit rate 0.13% among 310,000; HEK293-TRPC6 membrane potential dye fluorescence; active compounds read high; B-score at 10 µM; Short transient receptor potential channel 6 (Mus musculus), Q61143; AID 2550, 2010;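 active = B-score of the integrated fluorescence ratio above library mean plus 3 SD, and starting fluorescence ratio within library mean plus 5 SD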;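 note: higher score means more depolarization so channel activation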
TRPC6 inh: mouse TRPC6 channel inhibitors, primary screen, cell-based, HEK293, membrane potential dye; ACh-evoked depolarization; active compounds read low; B-score at 10 µM; Short transient receptor potential channel 6 (Mus musculus), Q61143; AID 2553, 2010; hit rate 1.1% among 310,000;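 active = B-score under library mean minus 3 SD, initial fluorescence not abnormally high, positive integrated signal ratio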;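 note: B-score derived from integrated fluorescence ratio over the kinetic read; more negative B-score means stronger inhibition of depolarization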
FID counter: compounds displacing fluorescent DNA intercalator, primary screen, artefact control for HCV NS3 helicase inhibitor project, biochemical, FID fluorescence; DNA fluorescent intercalator displacement; inhibition, % at 7.9 µM; hit rate 0.17% among 290,000; AID 1845, 2009; in the data active = inhibition above about 37%;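 note: 0% = vehicle and 100% = reference compound; higher means more ethidium bromide displaced from hairpin DNA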
TRPC4 potent: positive allosteric modulators of TRPC4, primary screen, cell-based, mouse TRPC4beta, HEK293 mu-opioid, Fluo-4 calcium. AID 2227, 2009. hit rate 0.42% among 310,000. B-score at 10 µM. Short transient receptor potential channel 4 (Mus musculus), Q9QUQ5. DAMGO EC20, Fluo-4 Ca2+ flux; active compounds read high;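 active = B-score of calcium response area above 5 SD of library B-scores, with initial fluorescence ratio within 5 SD of library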;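 note: B-score of integrated fluorescence ratio over time as area under calcium response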
TRPC4 block: inhibitors of mouse TRPC4 channel, primary screen, Fluo4 calcium, HEK293 TRPC4beta/mu-opioid cells. AID 2247, 2010. hit rate 0.39% among 300,000. B-score at 10 µM. Short transient receptor potential channel 4 (Mus musculus), Q9QUQ5. DAMGO-evoked Fluo4 calcium flux; active compounds read low;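 active = B-score over 3 SD under the library average, no early fluorescence shift, positive overall ratio signal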
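Material: HEK293 cells with stable TRPC4beta plus mu-opioid receptor expression / Probe or stimulus: DAMGO in two steps, submaximal then maximal / Compound: single concentration per test compound / Technique: kinetic Fluo4 fluorescence imaging of calcium influx / Read-out: per-well B score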
Numbers without * were called inactive; i = inactive; x = no result shown.

SMILES	TRPC4 act	TRPC6 activator	TRPC6 inh	FID counter	TRPC4 potent	TRPC4 block
OCC(Cc1ccccc1)NCc1ccccc1C(F)(F)F (configuration not stated)	i	i	i	8	i	-6*
CCCCNCC1C(Oc2ccc(Cl)cc2)C(=O)N1c1ccccc1C (configuration not stated)	i	i	i	25	i	-6*
Cc1cccc([C@@H]2[C@@H]3C(=O)N(Cc4ccccc4)C(=O)[C@@H]3[C@]3(Cc4ccccc4)C(=O)N(c4ccc(C(F)(F)F)cc4)C(=O)N23)c1	i	i	i	x	i	i
O=Cc1cc(CCC(=O)O)ccc1O	i	i	i	-10	i	i
Cc1ccc(S(=O)(=O)Nc2cccc(C(=O)NCC(c3ccccc3)N(C)C)c2)cc1F (configuration not stated)	66*	i	i	x	i	-10*
Cc1cc(-c2ccccc2)nc2cc(C(=O)NCCCn3ccnc3)nn12	i	i	i	1	i	i
COCCOC(=O)c1c(C)nc(SCC(=O)Nc2ccc(OC)cc2)c(C#N)c1-c1ccco1	i	i	i	-7	i	i
O=C1Nc2ccccc2OC1CC(=O)N1CCOCC1 (configuration not stated)	i	i	i	-1	i	i
COc1ccccc1N1CCN(S(=O)(=O)CCNC(=O)Cc2ccc(F)cc2)CC1	i	i	i	x	i	i
CC1CN(C(=O)c2ccc(NS(=O)(=O)c3ccc(C(C)(C)C)cc3)cc2)CC(C)O1 (configuration not stated)	89*	i	i	-41	i	i
O=[N+]([O-])c1cccc(-c2nnc(C3CC3)o2)c1	i	i	i	2	i	-6*
CCOP(=O)(c1ccccc1)c1nc(-c2ccccc2C)oc1N1CCCCC1 (configuration not stated)	i	i	i	-19	11*	i
Cc1sc2ncnc(NCC(O)c3ccc([N+](=O)[O-])cc3)c2c1C (configuration not stated)	i	i	i	-7	i	i
CCCCC(CC)c1nnc(NC(=O)c2cccs2)s1 (configuration not stated)	i	i	i	-11	i	-9*
Cc1ccc(S(=O)(=O)N2CCC(C(=O)OCC(=O)N(C)CC(=O)Nc3ccc(F)cc3)CC2)cc1C	i	i	i	x	79*	i
Cc1noc(C)c1CCC(=O)NC1CCCN(Cc2ccc(CC(C)C)cc2)C1 (configuration not stated)	101*	i	i	24	i	i
COc1ccc(C)cc1N(C(=O)c1ccccc1F)c1nc2ccccc2s1	i	i	i	-17	i	-6*
CN(C)CCCOc1cccc(Cl)c1	64*	i	i	4	32*	i
CCC1CN(C(=O)NCc2ccc(F)cc2)c2cc(C)ccc2O1 (configuration not stated)	i	i	i	-34	i	i
O=C(NCc1cc([N+](=O)[O-])ccc1O)c1cc(-c2ccncc2)nc2ccccc12	i	i	i	-9	i	i
Cc1cc(=O)[nH]c2ccc(S(=O)(=O)NC3CCCCC3)cc12	i	i	i	-14	i	i
CC1(C)CC2CC(C)(CN2C(=O)COC(=O)c2n[nH]c(=O)c3ccccc23)C1 (configuration not stated)	i	i	i	-30	11*	i
COc1cc(CN2CCCC(C(=O)c3ccccc3SC)C2)cc(OC)c1 (configuration not stated)	i	i	i	13	i	-6*
CC(=O)Oc1ccc(C(=O)Nc2ccc(S(=O)(=O)NCC3CCCO3)cc2)cc1 (configuration not stated)	i	i	i	-18	i	i
O=C(NNC(=S)NC(=O)c1cccc([N+](=O)[O-])c1)c1ccc(Br)cc1	79*	i	i	-4	i	i
SMILES	TRPC4 act	TRPC6 activator	TRPC6 inh	FID counter	TRPC4 potent	TRPC4 block
O=C(c1ccc(Cl)c([N+](=O)[O-])c1)N1CCCc2ccccc21	i	i	i	-14	i	i
O=C(COC(=O)c1cc(=O)[nH]c2ccccc12)Nc1ccc(Cl)cn1	i	i	i	x	i	i
COC(=O)c1cccc(Nc2c3c(nc4ccccc24)CCC3)c1	i	i	i	-1	i	-7*
O=C(c1ccccc1)N1CCCC(c2ccc(Cl)cc2)=N1	i	i	i	-12	i	i
CN(C)C(CNC(=O)/C=C/c1cccc(Cl)c1)c1ccccc1 (configuration not stated)	199*	i	i	8	i	i
Nc1ccc(C(=O)N/N=C/c2cn(Cc3ccc(F)cc3)c3ccccc23)cc1	i	i	i	-14	i	i
COc1ccc(C(CNC(=O)C(C)c2ccc3cc(OC)ccc3c2)N(C)C)cc1 (configuration not stated)	204*	i	i	16	i	i
CCc1cc(-c2[nH]ncc2-c2ccc(OC)cc2)c(O)cc1O	i	i	i	-4	i	i
Cc1ccc(N2CC(C(=O)Nc3nnc(SCC(N)=O)s3)CC2=O)cc1 (configuration not stated)	i	i	i	-18	i	i
CCCN1CCN(C(=O)Cn2c(=O)oc3cc(S(=O)(=O)NCc4ccccc4)ccc32)CC1	104*	i	i	12	i	i
CCn1c(N2CCN(C(=S)NC)CC2)nc2ccccc21	68*	i	i	-5	i	i
COC(=O)c1ccccc1OCCCN(C)C	i	i	i	9	11*	i
O=C(NCC1CC1)c1ccccc1Cl	i	i	i	1	i	i
Cc1cc(C)cc(N(C(=O)c2ccccn2)C(C(=O)NC2CCCCC2)c2ccncc2)c1 (configuration not stated)	i	i	i	-34	i	i
CC1CN(C(=O)/C=C/c2ccc(SC(F)F)cc2)CC(C)O1 (configuration not stated)	i	i	i	-27	i	i
COC(=O)c1cccc(-n2c(=O)n(Cc3ccccc3)c(=O)c3[nH]cnc32)c1C	i	i	i	-17	i	i
